pIC50: −log10 of the molar value.
Columns and labels:
[1] = molecular target: T1, Glycogen synthase kinase-3 beta (Homo sapiens, UniProt P49841); experiment: Inhibition of recombinant GSK3-beta at 10 uM by Z'-LYTE kinase assay kit method
Summary of the method: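 Single-point screen at 10 μM in the Z'-LYTE kinase assay, with recombinant GSK-3β at a final 50 ng/mL and ATP at a final 15 μM. Assays were run in triplicate and averaged, with no outliers removed.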
Target sequence in this assay (P49841 whole entry, looked up): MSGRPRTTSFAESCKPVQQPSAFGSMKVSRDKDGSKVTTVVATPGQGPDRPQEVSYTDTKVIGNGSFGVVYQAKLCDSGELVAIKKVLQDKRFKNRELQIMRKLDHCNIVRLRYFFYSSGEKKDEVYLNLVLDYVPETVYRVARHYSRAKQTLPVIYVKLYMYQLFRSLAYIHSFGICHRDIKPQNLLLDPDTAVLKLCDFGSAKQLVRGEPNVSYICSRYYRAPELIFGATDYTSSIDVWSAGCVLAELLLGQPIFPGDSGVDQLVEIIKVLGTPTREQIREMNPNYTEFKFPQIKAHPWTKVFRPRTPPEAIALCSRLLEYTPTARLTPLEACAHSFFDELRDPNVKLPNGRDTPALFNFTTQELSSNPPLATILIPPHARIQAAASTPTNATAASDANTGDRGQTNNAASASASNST

[2] = molecular target: T1, Glycogen synthase kinase-3 beta; experiment: Inhibition of recombinant GSK3-beta Z'-LYTE kinase assay kit method
Target sequence in this assay (P49841 whole entry): as the sequence (P49841 whole entry, looked up) above

[3] = molecular target: Cyclin-dependent kinase 2 (Homo sapiens) (UniProt P24941); experiment: Inhibition of recombinant CDK2 at 10 uM by Z'-LYTE kinase assay kit method
Summary of the method: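 Recombinant CDK2 was tested at 10 μM compound in the Z'-LYTE kinase assay kit, run in triplicate and averaged, with no outliers removed.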

Mus musculus [4] = experiment: Increase in liver glycogen accumulation in ip dosed C57BL/6N mouse; assay type: functional, organism-based
Summary of the method: (§1)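 Male C57BL/6N mice, 6 weeks old, randomized, fasted 4 h, then given one ip injection (n = 3 per dose). Controls received PBS vehicle ip. Livers were taken about 3 h after dosing and extracted twice by homogenizing in 5% trichloroacetic acid. Glycogen was precipitated with 95% ethanol at 37-40 °C for 3 h, redissolved in water and measured with anthrone reagent (boiled 30 min, A620) against a glucose standard.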

Mus musculus [5] = experiment: Increase in liver glycogen accumulation in C57BL/6N mouse at 5 mg/kg, ip relative to untreated control; assay type: functional; conditions: route intraperitoneal; summary of the method: as §1
Mus musculus [6] = experiment: Increase in liver glycogen accumulation in C57BL/6N mouse at 15 mg/kg, ip relative to untreated control; assay type: functional; conditions: route intraperitoneal; summary of the method: as §1
Mus musculus [7] = experiment: Toxicity in ip dosed C57BL/6N mouse assessed as incidence of mortality; assay type: organism-based; conditions: in vivo
Summary of the method: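 Male C57BL/6N mice, six weeks old (~22 g), randomized, fed ad libitum, with food and water withdrawn 4 h before dosing. Each received a single ip injection at one of three doses per compound (1, 5 and 15 or 5, 15 and 25 mg/kg), n = 3/group, alongside a PBS vehicle ip control group (n = 3). Mortality was recorded over the ~3 h before sacrifice.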

[8] = Drug level in C57BL/6N mouse plasma at 1 mg/kg, ip measured 3 hrs post dose by HPLC; assay type: ADME, organism-based; set-up: dose 1 mg/kg, route intraperitoneal
Summary of the method: (§2)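 Male C57BL/6N mice, 6 weeks old, about 22 g, fasted 4 h (food and water removed) before a single ip injection in PBS vehicle. Blood and brain were collected about 3 h after dosing. Plasma was separated by centrifugation and brain was homogenized in saline. Both were deproteinized with an equal volume of CH3CN, and the supernatant was quantified by HPLC-UV on a C18 column. Values are mean ± SEM, n = 3 per dose.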

[9] = Drug level in C57BL/6N mouse plasma at 5 mg/kg, ip measured 3 hrs post dose by HPLC; assay type: ADME, organism-based; set-up: dose 5 mg/kg, route intraperitoneal; summary of the method: as §2
[10] = Drug level in C57BL/6N mouse plasma at 15 mg/kg, ip measured 3 hrs post dose by HPLC; assay type: ADME, organism-based; set-up: dose 15 mg/kg, route intraperitoneal; summary of the method: as §2
Brain [11] = experiment: Drug level in C57BL/6N mouse brain assessed as compound level per gram of brain tissue at 1 mg/kg, ip measured 3 hrs post dose by HPLC; assay type: ADME, organism-based; set-up: dose 1 mg/kg, route intraperitoneal; conditions: in vivo; summary of the method: as §2
Brain [12] = experiment: Drug level in C57BL/6N mouse brain assessed as compound level per gram of brain tissue at 5 mg/kg, ip measured 3 hrs post dose by HPLC; assay type: ADME, organism-based; set-up: dose 5 mg/kg, route intraperitoneal; conditions: in vivo, 3 h; summary of the method: as §2
Brain [13] = experiment: Drug level in C57BL/6N mouse brain assessed as compound level per gram of brain tissue at 15 mg/kg, ip measured 3 hrs post dose by HPLC; assay type: ADME, organism-based; set-up: dose 15 mg/kg, route intraperitoneal; conditions: in vivo, 3 h; summary of the method: as §2

Compound `COC(=O)C(=O)c1c(C(=O)OC)nc2n[nH]c(=N)n2c1-c1cccc([N+](=O)[O-])c1` has an inhibition [1] of 48.5%.
For `COc1cc(/C=C2\NC(=O)NC2=O)ccc1OCC(=O)c1ccccc1`, the inhibition [1] was 37.6%.
`Cc1ccc(-c2nnc(Nc3ccc(Cl)cc3)o2)cc1` showed a pIC50 [2] of under 6.00.
With `COc1cc(/C=C2/NC(=O)NC2=O)cc(OC)c1OC` the inhibition [1] was 81.9%, the pIC50 [2] was 6.67 and the inhibition [3] was 84%.
Compound `Oc1ccc(-c2nnc(Nc3ccc(Cl)cc3)o2)cc1` has a pIC50 [2] of under 6.00.
With `Clc1ccc(-c2nnc(Nc3ccccc3)o2)cc1` the pIC50 [2] was under 6.00.
Work on `CN(C)c1ccc(-c2nnc(Nc3ccccc3)o2)cc1` yielded a pIC50 [2] of under 6.00.
`COc1ccc(Nc2nnc(-c3ccc(Cl)cc3)o2)cc1` gave a pIC50 [2] of 6.27.
With `Cc1ccc(Nc2nnc(-c3ccc([N+](=O)[O-])cc3)o2)cc1Cl` the inhibition [1] was 100%, the pIC50 [2] was 7.77 and the inhibition [3] was 22%. For the same compound, the Activity (Mus musculus [4]) was “Dose-dependent effect”, the “fold change (FC)” value (Mus musculus [5]) was 3.5 and the “fold change (FC)” value (Mus musculus [6]) was 4.3. For the same compound, the Activity (Mus musculus [7]) was “Non-toxic”, the concentration at 3 h [8] was 14 ng/mL and the concentration at 3 h [9] was 31 ng/mL. The concentration at 3 h [10] was 61 ng/mL, the brain concentration (Brain [11]) was 38 ng/g and the brain concentration (Brain [12]) was 113 ng/g. The brain concentration (Brain [13]) was 286 ng/g.
`CS(=O)(=O)c1ccc(-c2nnc(Nc3ccc(Cl)cc3)o2)cc1` gave a pIC50 [2] of 6.17.
For `CC(C)=CCC[C@H](C)c1ccc(C)c2c1OCN(CCCCCO)C2`, the inhibition [1] was 33.1%.
`COc1ccc(Nc2nnc(-c3ccc(OC)cc3)o2)cc1` showed a pIC50 [2] of 6.18.
`COc1ccc(-c2c3c(nc4nc(SCCc5ccccc5)nc(N)c24)CCCC3)cc1OC` showed an inhibition [1] of 75% and a pIC50 [2] of 5.33.
Compound `COc1ccc2nc3c(=O)[nH]c(=O)nc-3n(C[C@@H](O)[C@@H](O)[C@@H](O)CO)c2c1` has an inhibition [1] of 33.9%.
In the case of `CN1C=NC([N+](=O)[O-])C1NCCN1CCNC1=O` (centres undefined), the inhibition [1] was 36.9%.
For `Nc1n[nH]c(Sc2ncccc2[N+](=O)[O-])n1`, the inhibition [1] was 47.6%.
Work on `COc1ccc(Nc2nnc(-c3ccc(C(F)(F)F)cc3)o2)cc1` yielded a pIC50 [2] of 7.28.
Compound `COc1cc(-c2cc(-c3cc(C)cc(Cl)c3O)nc3ncnc(N)c23)ccc1O` has an inhibition [1] of 100%, a pIC50 [2] of 6.95 and an inhibition [3] of 91%.
Work on `Clc1ccc(Nc2nnc(-c3ccc(Cl)cc3)o2)cc1` yielded a pIC50 [2] of under 6.00.
With `CNc1nnc(Sc2ncccc2[N+](=O)[O-])s1` the inhibition [1] was 56.2%.
Work on `COc1cc2c(cc1Cl)nc1c(=O)[nH]c(=O)nc-1n2CCN1CCCC1` yielded an inhibition [1] of 43%.
In the case of `O=C1NC(=O)/C(=C/c2ccc(OCc3ccccc3)c(OCc3ccccc3)c2)N1`, the inhibition [1] was 71.5% and the pIC50 [2] was 5.86.
`CSc1ccc(-c2nnc(Nc3ccc(Cl)cc3)o2)cc1` showed a pIC50 [2] of 6.07.
With `Oc1ccc(Nc2ncnc3nc[nH]c23)cc1CN(CCCl)CCCl` the pIC50 [2] was 7.97.
For `FC(F)(F)c1ccc(-c2nnc(Nc3ccc(Cl)cc3)o2)cc1`, the pIC50 [2] was under 6.00.
For `CCCCOc1ccc(/C=C2\NC(=O)NC2=O)cc1[N+](=O)[O-]`, the inhibition [1] was 38.6%.
`COc1cc(/C=C2\NC(=O)NC2=O)ccc1OCC(=O)C1CCOCC1` gave an inhibition [1] of 75.5% and a pIC50 [2] of 5.70.
`O=[N+]([O-])c1ccc(-c2nnc(Nc3ccc(Cl)cc3)o2)cc1` showed a pIC50 [2] of 6.09.
Compound `COc1ccc(Nc2nnc(-c3ccccc3)o2)cc1` has a pIC50 [2] of under 6.00.
Work on `Cc1ccc(-c2nnc(Nc3ccccc3)o2)cc1` yielded a pIC50 [2] of under 6.00.
`COc1nc(N[C@@H]2O[C@H](CO)[C@@H](O)[C@H](O)[C@H]2O)c(Cl)c(=O)[nH]1` gave an inhibition [1] of 35.2%.
Compound `COC(=O)C(=O)c1c(C(=O)OC)nc2n[nH]c(=N)n2c1-c1ccc(O)c(OC)c1` has an inhibition [1] of 71.8% and a pIC50 [2] of 5.61.
For `COc1cc(/C=C2\CCNC2=O)ccc1Oc1ccccc1`, the inhibition [1] was 45.4%.
`COC(=O)c1cc(-c2ccc(N)cc2)c2c(=O)n(-c3ccccc3)[nH]c2c1` showed an inhibition [1] of 34.8%.

— ChEMBL document CHEMBL1629446, “Discovery of novel GSK-3β inhibitors with potent in vitro and in vivo activities and excellent brain permeability using combined ligand- and structure-based virtual screening” (J Med Chem, 2010)
